Test results reported in ChEMBL document CHEMBL1153932, “Hybrid alpha-bromoacryloylamido chalcones. Design, synthesis and biological evaluation” (Bioorg Med Chem Lett, 2009).

How the values were obtained:
[1] = test system: FM3A; assay: Antiproliferative activity against mouse FM3A cells after 48 hrs by Coulter counting analysis; assay type: functional, cell-based
[2] = test system: CCRF-CEM; assay: Antiproliferative activity against human CEM cells after 48 hrs by Coulter counting analysis; assay type: cell-based
[3] = test system: MOLT-4; assay: Antiproliferative activity against human MOLT4 cells after 48 hrs by Coulter counting analysis; assay type: functional, cell-based; settings: MOLT-4, 48 h
[4] = test system: HeLa; assay: Antiproliferative activity against human HeLa cells after 48 hrs by Coulter counting analysis; assay type: functional, cell-based
[5] = test system: L1210; assay: Antiproliferative activity against mouse L1210 cells after 48 hrs by Coulter counting analysis; assay type: functional, cell-based; settings: L1210, 48 h
[6] = Solubility of the compound; assay type: physicochemical
[7] = test system: K562; assay: Cell cycle arrest in human K562 cells assessed as accumulation at S phase at IC75 after 72 hrs using propidium iodide staining by flow cytometry; assay type: functional
In short: (§1)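 K562 cells were cultured 72 h with or without compound, then stained with propidium iodide and analysed by flow cytometry. The proportions of cells in sub-G1, G0–G1, S and G2-M were read from DNA histograms and compared with untreated controls.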

[8] = test system: K562; assay: Cell cycle arrest in human K562 cells assessed as accumulation at subG1 phase at IC75 after 72 hrs using propidium iodide staining by flow cytometry; assay type: functional; in short: as §1
[9] = test system: K562; assay: Antiproliferative activity against human K562 cells after 48 hrs by Coulter counting analysis; assay type: functional, cell-based; settings: K562, 48 h
[10] = test system: K562; assay: Cell cycle arrest in human K562 cells assessed as accumulation at G0-G1 phase at IC75 after 72 hrs using propidium iodide staining by flow cytometry; assay type: functional; in short: as §1
[11] = Inhibition of bovine brain tubulin polymerization; design: species or system Bos taurus
[12] = test system: K562; assay: Cell cycle arrest in human K562 cells assessed as accumulation at G2-M phase at IC75 after 72 hrs using propidium iodide staining by flow cytometry; assay type: functional; in short: as §1
[13] = species on record: Bos taurus; assay: Displacement of [3H]colchicine from bovine brain tubulin at 50 uM

IC50 [2] | IC50 [3] | IC50 [4] | IC50 [5] | solubility [6] | IC50 [11] | inhibition [13] | Structure (SMILES) | IC50 [1] | Activity [7] | Activity [8] | IC75 [9] | Activity [10] | Activity [12]
34 µM | 10 µM | 36 µM | 88 µM | – | – | – | Nc1ccc(/C=C/C(=O)c2ccccc2)cc1 | 146 µM | – | – | – | – | –
1.7 µM | 1.8 µM | 3.2 µM | 2.1 µM | – | – | – | C=C(Br)C(=O)Nc1ccc(/C=C/C(=O)c2ccc(Cl)c(Cl)c2)cc1 | 3.2 µM | – | – | – | – | –
1.1 µM | 0.85 µM | 1.1 µM | 0.91 µM | – | – | – | C=C(Br)C(=O)Nc1ccc(/C=C/C(=O)c2cc(OC)c(OC)c(OC)c2)cc1 | 0.95 µM | – | – | – | – | –
16 µM | 7.5 µM | 58 µM | 50 µM | – | – | – | Nc1ccc(/C=C/C(=O)c2ccc(I)cc2)cc1 | 110 µM | – | – | – | – | –
23 µM | 21 µM | 19 µM | 22 µM | – | – | – | COc1cccc(/C=C/C(=O)c2ccc(N)cc2)c1 | 45 µM | – | – | – | – | –
0.71 µM | 0.49 µM | 0.38 µM | 1.1 µM | Insoluble | > 40 µM | – | C=C(Br)C(=O)Nc1ccc(C(=O)/C=C/c2cccc(OC)c2OC)cc1 | 0.55 µM | 15.2% | 48.4% | 0.64 µM | 22.3% | 14.1%
1.4 µM | 1.3 µM | 1.4 µM | 0.98 µM | – | – | – | C=C(Br)C(=O)Nc1ccc(/C=C/C(=O)c2ccc(OC)cc2)cc1 | 1.2 µM | – | – | – | – | –
1.8 µM | 1.7 µM | 2.1 µM | 1.9 µM | – | – | – | C=C(Br)C(=O)Nc1ccc(/C=C/C(=O)c2ccc(C)cc2)cc1 | 2.1 µM | – | – | – | – | –
– | – | – | > 120 µM | – | – | – | C=C(Br)C(=O)O | – | – | – | – | – | –
8.5 µM | 7.9 µM | 7.7 µM | 14 µM | – | – | – | Nc1ccc(C(=O)/C=C/c2ccccc2)cc1 | 34 µM | – | – | – | – | –
9.7 µM | 10 µM | 8.2 µM | 25 µM | – | – | – | COc1ccc(/C=C/C(=O)c2ccc(N)cc2)c(OC)c1OC | 29 µM | – | – | – | – | –
39 µM | 12 µM | 40 µM | 123 µM | – | – | – | Nc1ccc(/C=C/C(=O)c2ccc(F)cc2)cc1 | 185 µM | – | – | – | – | –
37 µM | 19 µM | 98 µM | 160 µM | – | – | – | COc1ccc(C(=O)/C=C/c2ccc(N)cc2)cc1 | 282 µM | – | – | – | – | –
0.95 µM | 0.81 µM | 1.6 µM | 1.1 µM | – | – | – | C=C(Br)C(=O)Nc1ccc(/C=C/C(=O)c2ccc(Cl)cc2)cc1 | 1.3 µM | – | – | – | – | –
15 µM | 13 µM | 31 µM | 26 µM | – | – | – | Nc1ccc(/C=C/C(=O)c2ccc(Cl)c(Cl)c2)cc1 | 33 µM | – | – | – | – | –
14 µM | 8.6 µM | 8.7 µM | 18 µM | – | – | – | COc1ccc(/C=C/C(=O)c2ccc(N)cc2)cc1 | 35 µM | – | – | – | – | –
1.1 µM | 0.66 µM | 1.4 µM | 1.6 µM | – | – | – | C=C(Br)C(=O)Nc1ccc(/C=C/C(=O)c2ccc(F)cc2)cc1 | 1.2 µM | – | – | – | – | –
0.58 µM | 0.24 µM | 1.3 µM | 1.7 µM | Insoluble | 8.3 µM | 37% | C=C(Br)C(=O)Nc1ccc(C(=O)/C=C/c2ccccc2OC)cc1 | 0.37 µM | 6.3% | 83.4% | 2.94 µM | 6.4% | 3.9%
0.33 µM | 0.28 µM | 0.42 µM | 1.5 µM | – | – | – | C=C(Br)C(=O)Nc1ccc(C(=O)/C=C/c2cc(OC)c(OC)c(OC)c2)cc1 | 1.8 µM | – | – | – | – | –
27 µM | 13 µM | 15 µM | 87 µM | – | – | – | Nc1ccc(/C=C/C(=O)c2cccs2)cc1 | 123 µM | – | – | – | – | –
1.6 µM | 1.8 µM | 0.77 µM | 1.3 µM | – | – | – | C=C(Br)C(=O)Nc1ccc(C(=O)/C=C/c2ccc(OC)c(OC)c2)cc1 | 1.2 µM | – | – | – | – | –
15 µM | 11 µM | 41 µM | 21 µM | – | – | – | CCOc1ccc(C(=O)/C=C/c2ccc(N)cc2)cc1 | 55 µM | – | – | – | – | –

IC50 [2] | IC50 [3] | IC50 [4] | IC50 [5] | solubility [6] | IC50 [11] | inhibition [13] | Structure (SMILES) | IC50 [1] | Activity [7] | Activity [8] | IC75 [9] | Activity [10] | Activity [12]
5.7 µM | 7.5 µM | 7.9 µM | 6 µM | – | – | – | COc1cc(/C=C/C(=O)c2ccc(N)cc2)cc(OC)c1 | 12 µM | – | – | – | – | –
1.8 µM | 1.1 µM | 0.5 µM | 1.1 µM | – | – | – | C=C(Br)C(=O)Nc1ccc(C(=O)/C=C/c2cccc(OC)c2)cc1 | 1.8 µM | – | – | – | – | –
2.2 µM | 1.5 µM | 1.7 µM | 2.7 µM | – | – | – | C=C(Br)C(=O)Nc1ccc(C(=O)/C=C/c2cc(OC)cc(OC)c2)cc1 | 2 µM | – | – | – | – | –
21 µM | 7.8 µM | 43 µM | 111 µM | – | – | – | Nc1ccc(/C=C/C(=O)c2ccc(Cl)cc2)cc1 | 178 µM | – | – | – | – | –
9.3 µM | 8.6 µM | 7.8 µM | 25 µM | – | – | – | COc1ccc(/C=C/C(=O)c2ccc(N)cc2)cc1OC | 35 µM | – | – | – | – | –
1.5 µM | 0.5 µM | 0.96 µM | 0.88 µM | Insoluble | > 40 µM | – | C=C(Br)C(=O)Nc1ccc(C(=O)/C=C/c2ccccc2)cc1 | 0.69 µM | 16.4% | 47.6% | 2.77 µM | 23% | 13%
4 µM | 2.8 µM | 7.7 µM | 3.4 µM | – | – | – | C=C(Br)C(=O)Nc1ccc(/C=C/C(=O)c2ccc(I)cc2)cc1 | 8.3 µM | – | – | – | – | –
31 µM | 12 µM | 40 µM | 49 µM | – | – | – | Cc1ccc(C(=O)/C=C/c2ccc(N)cc2)cc1 | 107 µM | – | – | – | – | –
22 µM | 12 µM | 18 µM | 32 µM | – | – | – | Nc1ccc(/C=C/C(=O)c2cccc3ccccc23)cc1 | 41 µM | – | – | – | – | –
0.73 µM | 0.55 µM | 0.34 µM | 0.25 µM | Insoluble | > 40 µM | – | C=C(Br)C(=O)Nc1ccc(/C=C/C(=O)c2cccs2)cc1 | 0.52 µM | 23.2% | 42.8% | 0.82 µM | 17% | 17%
14 µM | 10 µM | 49 µM | 90 µM | – | – | – | Nc1ccc(/C=C/C(=O)c2ccc(Br)cc2)cc1 | 120 µM | – | – | – | – | –
4 µM | 3.1 µM | 3.9 µM | 5 µM | – | – | – | C=C(Br)C(=O)Nc1ccc(/C=C/C(=O)c2ccccc2)cc1 | 3.9 µM | – | – | – | – | –
20 µM | 9.9 µM | 28 µM | 67 µM | – | – | – | CN(C)c1ccc(/C=C/C(=O)c2ccc(N)cc2)cc1 | 96 µM | – | – | – | – | –
3.1 µM | 2.1 µM | 2 µM | 1.1 µM | – | – | – | C=C(Br)C(=O)Nc1ccc(/C=C/C(=O)c2cccc3ccccc23)cc1 | 2.4 µM | – | – | – | – | –
18 µM | 20 µM | 22 µM | 34 µM | – | – | – | COc1ccc(/C=C/C(=O)c2ccc(N)cc2)c(OC)c1 | 43 µM | – | – | – | – | –
2.3 µM | 5.6 µM | 6.9 µM | 7.8 µM | – | – | – | COc1cc(/C=C/C(=O)c2ccc(N)cc2)cc(OC)c1OC | 8.8 µM | – | – | – | – | –
2.5 µM | 1.5 µM | 1.9 µM | 14 µM | – | – | – | COc1cc(C(=O)/C=C/c2ccc(N)cc2)cc(OC)c1OC | 36 µM | – | – | – | – | –
2.3 µM | 0.85 µM | 0.7 µM | 2.1 µM | – | – | – | C=C(Br)C(=O)Nc1ccc(/C=C/C(=O)c2cccc(OC)c2)cc1 | 2.7 µM | – | – | – | – | –
0.99 µM | 0.68 µM | 1 µM | 0.62 µM | Insoluble | > 40 µM | – | C=C(Br)C(=O)Nc1ccc(/C=C/C(=O)c2ccc(Br)cc2)cc1 | 1.1 µM | 27.5% | 20.4% | 0.84 µM | 35.9% | 16.2%
26 µM | 20 µM | 33 µM | 38 µM | – | – | – | COc1cccc(C(=O)/C=C/c2ccc(N)cc2)c1 | 43 µM | – | – | – | – | –
1.1 µM | 0.61 µM | 0.31 µM | 0.9 µM | Insoluble | > 40 µM | – | C=C(Br)C(=O)Nc1ccc(C(=O)/C=C/c2ccc(OC)cc2)cc1 | 1 µM | 11.6% | 68.2% | 1.14 µM | 11% | 9.2%
1.1 µM | 1.5 µM | 1.1 µM | 0.52 µM | – | – | – | C=C(Br)C(=O)Nc1ccc(C(=O)/C=C/c2ccc(OC)cc2OC)cc1 | 1.2 µM | – | – | – | – | –
